Laboratory results from ChEMBL document CHEMBL1133520, “Design, synthesis, and biological evaluation of potent and selective amidino bicyclic factor Xa inhibitors” (J Med Chem, 2000).
Several values for one entry are separate records, joined by “and”; a condition that tells them apart may be missing. Equal entries are not always repeated.

Assays:
[1] = target: Coagulation factor X (Homo sapiens, UniProt P00742); assay: Binding affinity against human coagulation factor X
[2] = target: Serine protease 1 (Homo sapiens, UniProt P07477); assay: Binding affinity against human trypsin
Sequence of Serine protease 1 (P07477 whole entry): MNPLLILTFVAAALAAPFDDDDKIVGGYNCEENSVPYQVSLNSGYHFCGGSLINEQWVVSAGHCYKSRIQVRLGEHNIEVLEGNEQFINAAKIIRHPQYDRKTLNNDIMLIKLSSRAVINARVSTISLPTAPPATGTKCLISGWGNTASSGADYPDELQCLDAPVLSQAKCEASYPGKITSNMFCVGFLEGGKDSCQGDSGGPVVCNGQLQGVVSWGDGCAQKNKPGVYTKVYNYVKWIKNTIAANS
Summary of the method: (§1)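 Human purified enzymes in 0.1 M sodium phosphate, 0.2 M NaCl, 0.5% PEG 6000, pH 7.4. Inhibitor at 0.00316–10 μM in 8 half-log steps. Substrate S2222 for fXa and trypsin, S2366 for thrombin. Hydrolysis rate read at 405 nm over 30 min, with uninhibited controls. Ki calculated from % activity, Km and substrate concentration. Run in duplicate against internal standards.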

[3] = target: Prothrombin (Homo sapiens, UniProt P00734); assay: Binding affinity against human thrombin; summary of the method: as §1
[4] = Distribution volume at steady state in dog; type: ADME, organism-based, Canis lupus familiaris; conditions: in vivo, read-out: Vdss
Summary of the method: (§2)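 Given intravenously (rabbit: 10 mg/kg/h infusion over 60 min; dog: iv). Plasma protein-precipitated with acetonitrile; quantitation limit 5 nM. Noncompartmental fit. Half-life by nonlinear regression, AUC by trapezoidal rule. Clearance = dose/AUC0→∞. Vdss = Cl × MRT, with MRT = AUMC/AUC.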

[5] = (§3) Half life period of the compound; type: ADME; summary of the method: as §2
[6] = plasma clearance in dog; type: ADME, organism-based, Canis lupus familiaris; summary of the method: as §2
[7] = Cmax values of the compound; type: ADME, organism-based; conditions: in vivo; summary of the method: as §2
[8] = species on record: Oryctolagus cuniculus; assay: Tested for inhibition of thrombus formation using arterio-venous shunt device in rabbit; type: functional
Summary of the method: (§4)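 Rabbit arteriovenous shunt containing silk thread; blood circulated 40 min, then the thread and thrombus were weighed. Compound or saline vehicle infused iv via jugular vein from 1 h before circulation through the end (100 min total). Percent inhibition of thrombus weight per treatment group; ID50 estimated by linear regression.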

[9] = target: T1, Coagulation factor X (Oryctolagus cuniculus, UniProt O19045); assay: Binding affinity against fXa from rabbit purified enzyme
T1 sequence (O19045 whole entry): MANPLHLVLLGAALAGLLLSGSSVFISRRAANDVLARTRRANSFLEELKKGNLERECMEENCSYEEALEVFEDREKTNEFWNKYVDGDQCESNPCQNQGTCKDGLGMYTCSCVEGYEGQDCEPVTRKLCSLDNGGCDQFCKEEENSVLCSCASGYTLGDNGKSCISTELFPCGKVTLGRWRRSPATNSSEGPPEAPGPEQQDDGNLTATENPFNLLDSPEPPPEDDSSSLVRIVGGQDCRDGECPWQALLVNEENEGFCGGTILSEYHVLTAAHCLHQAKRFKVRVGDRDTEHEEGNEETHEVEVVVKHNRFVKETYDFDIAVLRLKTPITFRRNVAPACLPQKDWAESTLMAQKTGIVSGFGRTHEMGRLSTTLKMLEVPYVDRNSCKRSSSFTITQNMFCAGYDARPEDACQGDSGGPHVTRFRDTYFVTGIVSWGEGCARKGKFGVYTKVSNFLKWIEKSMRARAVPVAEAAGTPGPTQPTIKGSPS

[10] = as §3; type: ADME; summary of the method: as §2; remark: listed apart in the source
[11] = target: T1, Coagulation factor X; assay: Binding affinity against Coagulation factor X from rabbit purified enzyme
[12] = test system: Oryctolagus cuniculus; assay: Tested for inhibition of thrombus formation using arterio-venous shunt device in rabbit at 0.008-1 mg/kg/h; type: functional; summary of the method: as §4
[13] = plasma clearance in rabbit
[14] = species on record: Oryctolagus cuniculus; assay: Distribution volume at steady state in rabbit; conditions: in vivo, read-out: Vdss

Sequence of Coagulation factor X (Homo sapiens, UniProt P00742) (P00742 41-179 limits assumed): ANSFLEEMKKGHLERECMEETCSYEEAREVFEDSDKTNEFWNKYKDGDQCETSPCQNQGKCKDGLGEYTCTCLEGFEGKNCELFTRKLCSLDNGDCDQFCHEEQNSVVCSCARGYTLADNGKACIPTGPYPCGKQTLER
Sequence of Coagulation factor X (Homo sapiens, UniProt P00742) (P00742 235-488 limits assumed): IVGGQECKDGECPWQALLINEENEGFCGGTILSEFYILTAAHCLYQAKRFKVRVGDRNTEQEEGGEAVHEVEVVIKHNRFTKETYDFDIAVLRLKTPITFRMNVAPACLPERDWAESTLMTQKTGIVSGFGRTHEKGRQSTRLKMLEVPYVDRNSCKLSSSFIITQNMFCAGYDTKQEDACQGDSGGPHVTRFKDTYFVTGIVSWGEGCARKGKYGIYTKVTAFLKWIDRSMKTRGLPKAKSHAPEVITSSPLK

Row | SMILES | Ki [1] | Ki [2] [µM] | Ki [3] | other results
1 | N=C(N)c1ccc2cnn(CC(=O)Nc3ccc(-c4ccccc4S(N)(=O)=O)cn3)c2c1 | 0.0031 µM | 0.041 | 6.8 µM | –
2 | N=C(N)c1ccc2c(c1)ncn2CC(=O)c1ccc(-c2ccccc2)cc1 | – | – | > 21 µM | –
3 | CCOC(=O)C(CCc1ccc(C(=N)N)cc1)Cn1cnc2ccc(C(=N)N)cc21 (stereo not drawn) | 11.9 µM | – | > 21 µM | –
4 | CCOC(=O)C(CCc1ccc(C(=N)N)cc1)Cn1cnc2cc(C(=N)N)ccc21 (stereo not drawn) | 2.2 µM | – | > 21 µM | –
5 | CCOC(=O)C(CCc1cccc(C(=N)N)c1)Cn1cnc2cc(C(=N)N)ccc21 (stereo not drawn) | – | 0.22 | 2 µM | –
6 | N=C(N)c1ccc2c(c1)ncn2CC(=O)Nc1ccc(-c2ccccc2)cc1 | 3.9 µM | > 2.5 | 12.5 µM | –
7 | N=C(N)c1ccc2c(c1)ncn2CC(=O)Nc1ccc(-c2ccccc2S(N)(=O)=O)cc1 | 0.4 µM | 0.13 | 2.7 µM | –
8 | CCOC(=O)C(CCc1cccc(C(=N)N)c1)Cn1cnc2ccc(C(=N)N)cc21 (stereo not drawn) | 0.7 µM | 0.82 | 1.9 µM | –
9 | N=C(N)c1ccc2ncn(CC(=O)Nc3ccc(-c4ccccc4S(N)(=O)=O)cc3)c2c1 | 0.0024 µM | 0.047 | 2.2 µM | clearance [13]: 73.3 mL/min/kg; half-life [10]: 0.96 h; Vd [14]: 3.04 L/kg; Cmax [7]: 3850 nM
10 | N=C(N)c1ccc2ncn(CC(=O)c3ccc(-c4ccccc4)cc3)c2c1 | 0.12 µM | 0.32 | 1.2 µM | –
11 | N=C(N)c1ccc2ncn(CC(=O)Nc3ccc(-c4ccccc4)cc3)c2c1 | 0.22 µM | 0.48 | 4.7 µM | –

Continued, in another order:

Row | Ki [1] | Ki [2] [µM] | Ki [3] | SMILES | other results
12 | 0.0031 µM | 0.27 | 2.1 µM | N=C(N)c1ccc2[nH]cc(CC(=O)Nc3ccc(-c4ccccc4S(N)(=O)=O)cc3F)c2c1 | Vd [4]: 0.87 L/kg; half-life [5]: 2.5 h; clearance [6]: 18.3 mL/min/kg; Cmax [7]: 1630 nM
13 | – | 0.16 | 1.6 µM and 0.9 µM | N=C(N)c1ccc2[nH]cc(CC(=O)Nc3ccc(-c4ccccc4S(N)(=O)=O)cc3)c2c1 | Vd [4]: 0.38 L/kg; ID50 [8]: 1.7 µM/h/kg; Ki [9]: 0.006 µM; half-life [5]: 0.79 h; half-life [10]: 1.22 h; clearance [6]: 20.3 mL/min/kg; Cmax [7]: 1510 nM and 8700 nM
14 | 0.0007 µM | 0.14 | 0.5 µM | N=C(N)c1ccc2[nH]cc(CC(=O)Nc3ccc(-c4ccccc4S(N)(=O)=O)cc3Cl)c2c1 | Vd [4]: 2.01 L/kg; ID50 [8]: 0.35 µM/h/kg; half-life [5]: 1.75 h; Ki [11]: 0.00079 µM; clearance [6]: 50 mL/min/kg; Cmax [7]: 650 nM
15 | 0.0023 µM | 0.34 | 1 µM | Cc1cc(-c2ccccc2S(N)(=O)=O)ccc1NC(=O)Cc1c[nH]c2ccc(C(=N)N)cc12 | –
16 | 0.041 µM | 0.6 | 14 µM | CN(C(=O)Cc1c[nH]c2ccc(C(=N)N)cc12)c1ccc(-c2ccccc2S(N)(=O)=O)cc1 | –
17 | 0.00092 µM and 0.00044 µM | 0.15 | 2.1 µM | N=C(N)c1ccc2[nH]cc(CC(=O)Nc3ccc(-c4ccccc4S(N)(=O)=O)cn3)c2c1 | Vd [4]: 1.9 L/kg; ID50 [8]: 0.3 µM/h/kg; half-life [5]: 0.4 h; Ki [11]: 0.00093 µM; clearance [6]: 61.7 mL/min/kg; Cmax [7]: 2200 nM
18 | 0.0034 µM | 0.12 | 0.9 µM | CNS(=O)(=O)c1ccccc1-c1ccc(NC(=O)Cc2c[nH]c3ccc(C(=N)N)cc23)cc1 | –
19 | 0.007 µM | 0.39 | 1.7 µM | CN(C)S(=O)(=O)c1ccccc1-c1ccc(NC(=O)Cc2c[nH]c3ccc(C(=N)N)cc23)cc1 | –
20 | 0.24 µM | 0.3 | 2.8 µM | N=C(N)c1ccc2ncn(CC(=O)c3ccc(-c4ccccc4S(N)(=O)=O)cc3)c2c1 | –
21 | 0.00032 µM | 0.12 | 0.2 µM | N=C(N)c1ccc2[nH]cc(CC(=O)Nc3ccc(-c4ccccc4S(N)(=O)=O)cc3Br)c2c1 | Vd [4]: 0.67 L/kg; ID50 [12]: 0.14 µM/h/kg; half-life [5]: 1.8 h; Ki [11]: 0.0009 µM; clearance [6]: 22.3 mL/min/kg; Cmax [7]: 1430 nM
22 | 0.0006 µM | 0.24 | 0.2 µM | N=C(N)c1ccc2[nH]cc(CC(=O)Nc3ccc(-c4ccccc4S(N)(=O)=O)cc3I)c2c1 | –
23 | 0.089 µM | 1.5 | 21 µM | Cn1cc(CC(=O)Nc2ccc(-c3ccccc3S(N)(=O)=O)cn2)c2cc(C(=N)N)ccc21 | –
24 | 0.0041 µM | 0.16 | 0.8 µM | CCNS(=O)(=O)c1ccccc1-c1ccc(NC(=O)Cc2c[nH]c3ccc(C(=N)N)cc23)cc1 | –
25 | 0.008 µM | 0.18 | 0.4 µM | CCCNS(=O)(=O)c1ccccc1-c1ccc(NC(=O)Cc2c[nH]c3ccc(C(=N)N)cc23)cc1 | –
26 | 0.00071 µM | 0.14 | 1.5 µM | N=C(N)c1ccc2c(c1)C(CC(=O)Nc1ccc(-c3ccccc3S(N)(=O)=O)cc1)CN2 (single isomer, unassigned; (+)) | –
27 | 0.052 µM | 0.4 | 17 µM | N=C(N)c1ccc2c(c1)C(CC(=O)Nc1ccc(-c3ccccc3S(N)(=O)=O)cc1)CN2 (single isomer, unassigned; (-)) | –
